Data reported in paper PMC5010469 (Cancer research, 2016).

What was measured:
Assay type in all cases: cell-based
Hs578T cells [1] = experiment: Cell proliferation assay; conditions: NSC23766 treatment, Supplementary Figure 4
Hs578T cells [2] = experiment: Transwell invasion assay; conditions: dose series, Figure 4d
WASF3 complex = WASF3 complex (Homo sapiens, UniProt Q7L576); experiment: Immunoprecipitation of the WASF3 complex; conditions: IP of WASF3 from MDA-MB-231 cells, Figure 4f
MDA-MB-231 cells [3] = experiment: Cell proliferation assay; conditions: MDA-MB-231, NSC23766 treatment; Supplementary Figure 4
WASF3 = experiment: Western blotting of WASF3 complex protein levels; conditions: MDA-MB-231 and Hs578T cells, western blot; Figure 4e
MDA-MB-231 cells [4] = experiment: Transwell invasion assay
Outline: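 MDA-MB-231 breast cancer cells were obtained from ATCC and verified by SNP-CGH for characteristic cytogenetic changes. The panel included empty-vector parental cells and cells overexpressing full-length human NCKAP1 from a lentiviral vector. Cells were exposed to the RAC1-inhibitor test compound, with a dose series in one set. Invasion was read out in Transwell invasion assays run as previously described.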

WASF3 complex, sequence (Q7L576 whole entry, one chain of several): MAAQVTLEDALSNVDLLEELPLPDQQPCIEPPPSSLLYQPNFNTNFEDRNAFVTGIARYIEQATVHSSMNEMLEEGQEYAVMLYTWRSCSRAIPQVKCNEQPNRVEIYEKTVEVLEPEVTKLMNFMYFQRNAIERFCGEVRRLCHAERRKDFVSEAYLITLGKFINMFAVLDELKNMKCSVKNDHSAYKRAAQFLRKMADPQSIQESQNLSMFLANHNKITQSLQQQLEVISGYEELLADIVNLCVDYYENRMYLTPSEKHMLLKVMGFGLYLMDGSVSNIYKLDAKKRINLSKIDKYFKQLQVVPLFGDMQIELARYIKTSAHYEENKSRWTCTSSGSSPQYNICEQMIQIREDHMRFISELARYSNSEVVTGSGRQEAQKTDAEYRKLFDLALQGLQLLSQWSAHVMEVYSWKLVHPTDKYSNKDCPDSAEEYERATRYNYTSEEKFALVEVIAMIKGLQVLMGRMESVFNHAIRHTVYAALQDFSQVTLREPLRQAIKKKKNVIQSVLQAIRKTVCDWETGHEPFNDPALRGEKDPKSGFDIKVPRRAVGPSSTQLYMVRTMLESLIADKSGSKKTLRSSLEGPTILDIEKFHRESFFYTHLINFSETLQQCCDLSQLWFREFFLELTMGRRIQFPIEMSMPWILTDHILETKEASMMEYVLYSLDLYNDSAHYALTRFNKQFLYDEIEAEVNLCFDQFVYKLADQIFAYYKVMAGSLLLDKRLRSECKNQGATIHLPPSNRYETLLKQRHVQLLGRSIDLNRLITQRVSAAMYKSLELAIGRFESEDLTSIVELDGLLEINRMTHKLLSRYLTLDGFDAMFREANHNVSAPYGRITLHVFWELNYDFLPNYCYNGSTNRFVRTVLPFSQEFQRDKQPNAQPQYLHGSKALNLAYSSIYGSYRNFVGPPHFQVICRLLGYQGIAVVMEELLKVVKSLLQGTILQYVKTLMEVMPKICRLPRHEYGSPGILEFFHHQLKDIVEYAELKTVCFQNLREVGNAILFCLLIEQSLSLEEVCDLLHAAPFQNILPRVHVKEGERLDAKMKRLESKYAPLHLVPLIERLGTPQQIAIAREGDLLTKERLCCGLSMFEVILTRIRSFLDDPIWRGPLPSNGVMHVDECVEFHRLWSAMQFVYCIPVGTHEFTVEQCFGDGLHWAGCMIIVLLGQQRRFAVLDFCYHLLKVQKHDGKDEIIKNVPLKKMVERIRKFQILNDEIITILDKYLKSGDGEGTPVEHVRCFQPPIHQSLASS

With `CCN(CC)CCCC(C)Nc1nc(C)cc(Nc2ccc3nc(C)cc(N)c3c2)n1` (stereo not shown) [NSC23766] the “effect on cell proliferation” value (Hs578T cells [1]) was “without affecting cell proliferation”, the effect on invasion (Hs578T cells [2]) was “dose-dependent reduction in invasion” and the “RAC1 binding to the WASF3 complex” value (WASF3 complex; high dose 50 µM) was “significantly inhibited”. The WASF3 phosphorylation (WASF3 complex; high dose 50 µM) was “significantly inhibited”, the “engagement of NCKAP1 with the WASF3 complex” value (WASF3 complex) was “does not disrupt engagement of NCKAP1 with the WASF3 complex” and the “effect on cell proliferation” value (MDA-MB-231 cells [3]) was “without affecting cell proliferation”. For the same molecule, the “protein levels of WASF3, NCKAP1 and RAC1” value (WASF3) was “does not affect protein levels of either WASF3, NCKAP1 or RAC1”, the effect on invasion (MDA-MB-231 cells [4]; MDA-MB-231, dose series, Figure 4d) was “dose-dependent reduction in invasion” and the effect on invasion (MDA-MB-231 cells [4]; MDA-MB-231 cells overexpressing NCKAP1, Transwell, Figure 4h) was “significant reduction in invasion”. For the same molecule, the effect on invasion (MDA-MB-231 cells [4]; MDA-MB-231 parental cells containing the empty vector (EV), Transwell, Figure 4h) was “significant reduction in invasion”.
